Screening results deposited in PubChem BioAssay by Johns Hopkins Ion Channel Center.
Rows were chosen to be rich in hits. Some 3.8% of all compounds tested hit in one or more screens of this group.
KCNQ1 inh – inhibitors of human KCNQ1 channel, primary screen, cell-based, thallium flux, high-throughput. CHO-K1 KCNQ1, FluxOR thallium flux fluorescence; stronger effect = higher value. B-score at 10 µM. 1.3% of 310,000 active. Potassium voltage-gated channel subfamily KQT member 1 (Homo sapiens), P51787. AID 2642, 2010;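 active = compounds whose thallium flux B-score, printed positive for inhibition, exceeds three library SD while starting fluorescence stays within three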;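 note: channel opened by potassium depolarization with thallium stimulus after 20 min compound exposure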
Kir21 block – inhibitors of mouse Kir2.1 inward-rectifier potassium channel; HEK293-Kir2.1, FluxOR thallium flux fluorescence; stronger effect = lower value; 0.85% of 310,000 active; B-score at 10 µM;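 active = fluorescence ratio B-score at or below minus 3 SD of library scores, with starting-brightness B-score within 2 SD, cut at about -4.2 in these data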;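 note: channel flux triggered by added potassium and thallium sulfate stimulus; B-score of peak minus minimum fluorescence over baseline after thallium stimulus; more negative B-score means stronger Kir2.1 block with less thallium influx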
Target sequence (P35561 whole entry, looked up): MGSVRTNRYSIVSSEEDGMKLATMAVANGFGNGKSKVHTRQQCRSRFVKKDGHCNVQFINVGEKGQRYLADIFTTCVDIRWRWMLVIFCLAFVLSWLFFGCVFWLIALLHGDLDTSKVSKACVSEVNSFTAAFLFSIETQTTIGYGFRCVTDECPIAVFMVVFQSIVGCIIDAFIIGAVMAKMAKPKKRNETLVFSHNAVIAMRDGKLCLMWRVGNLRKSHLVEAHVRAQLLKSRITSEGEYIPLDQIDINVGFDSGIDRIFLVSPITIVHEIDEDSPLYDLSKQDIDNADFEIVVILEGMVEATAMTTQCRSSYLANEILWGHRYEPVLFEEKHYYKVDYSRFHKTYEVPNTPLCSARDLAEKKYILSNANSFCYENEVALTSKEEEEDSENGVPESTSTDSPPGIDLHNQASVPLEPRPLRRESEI
KCNK9 inh-1 – KCNK9 potassium channel inhibitors, primary screen, HEK293 cells, thallium flux | Potassium channel subfamily K member 9 (Homo sapiens), Q9NPC2 | FluxOR thallium flux fluorescence; stronger effect = lower value | B-score at 10 µM | 1.2% of 310,000 active;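 active = ratio B-score over 3 SD below the library mean, with starting fluorescence within 5 SD of its mean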;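 note: negative B-score means less thallium flux so channel inhibition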
KCNQ1 act – potentiators or activators of KCNQ1 channel, primary screen, cell-based, thallium flux, high-throughput. 0.35% of 310,000 active. Potassium voltage-gated channel subfamily KQT member 1 (Homo sapiens), P51787. CHO-K1 KCNQ1, thallium flux FluxOR fluorescence; stronger effect = higher value. B-score at 10 µM;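 active = fluorescence ratio B-score, a plate-corrected score, at least three library SD, with initial intensity B-score within 5 SD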
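Schedule – 37 °C overnight plating, 90-min dark dye load, 20-min compound pretreatment · System – stable KCNQ1 CHO-K1 line · Probe or stimulus – thallium- and potassium-containing depolarizing buffer · Measured by – kinetic FluxOR fluorescence, 10 s baseline plus 110 s post-stimulus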
KCNK3 block – human KCNK3 channel inhibitors, primary screen, CHO cells, FluxOR thallium flux, B-score | Potassium channel subfamily K member 3 (Homo sapiens), O14649 | FluxOR fluorescence; stronger effect = lower value | B-score at 10 µM | 0.84% of 340,000 active;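 active = B-score under library mean minus 4 SD, starting fluorescence ratio at most library mean plus 5 SD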;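 note: more negative B-score means stronger inhibition of thallium flux through KCNK3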
hERG protect – hERG rescue from dofetilide block, primary screen, cell-based, CHO-hERG, FluxOR thallium flux, dofetilide IC70 | Voltage-gated inwardly rectifying potassium channel KCNH2 (Homo sapiens), Q12809 | dofetilide IC70 present | activation (rescue from dofetilide block), less the hit threshold, % at 10 µM | 0.51% of 310,000 active | AID 1511, 2009;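 active = activation above the mean of controls blocked by dofetilide plus 5 SD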;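 note: thallium influx through hERG after potassium depolarization seen as dye fluorescence rise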
hERG ctr – hERG channel inhibition, counter-screen for Kir2.1 inhibitor project, cell-based, thallium flux | shares compounds with Kir21 block | hERG-expressing cells | inhibition, % at 10 µM | 20% of 320 active;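 note: host cells are CHO cells stably expressing hERG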
KCNK9 inh-2 – KCNK9 channel inhibition, selectivity assay for Kir2.1 inhibitor project, cell-based; AID 2329, 2010; shares compounds with Kir21 block; 5% of 320 active; KCNK9-expressing cells, ion flux inhibition; inhibition, % at 10 µM
Kir21 ephys inh – mouse Kir2.1 channel blockers, Kir2.1 inhibitor project, cell-based, secondary, automated electrophysiology; Kir2.1 cells, automated patch-clamp current inhibition; 71% of 320 active; inhibition, % at 25 µM; shares compounds with Kir21 block
KCNK9 block conf – KCNK9 potassium channel inhibitors, confirmation, HEK293 cells, thallium flux, duplicate; FluxOR thallium flux fluorescence; AID 492992, 2010; 43% of 4,900 active; inhibition, % at 10 µM; shares compounds with KCNK9 inh-1;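 active = thallium signal inhibited by more than 5 SD of the compound-free buffer control wells, on both duplicate plates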;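 note: 0% = assay buffer control wells without compound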
Kir21 sel – mouse Kir2.1 channel inhibition, confirmation, selectivity assay for KCNK9 modulator project, cell-based, HEK293, thallium flux; 4% of 4,900 active; AID 492993, 2010; inhibition, % at 10 µM; shares compounds with KCNK9 inh-1; Kir2.1 cells, FluxOR thallium flux fluorescence;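 active = thallium signal drop more than 5 SD beyond the mean of the no-compound control wells, seen in both duplicate plates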;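 note: signal is fluorescence rise after thallium addition divided by baseline fluorescence; plate controls were assay buffer only for no effect and full block by chlorpromazine control for full effect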
KCNK9 uninduced – thallium flux in non-induced HEK293 cells, confirmation, counter-screen for KCNK9 inhibitor project, cell-based, second counter screen, non-induced KCNK9-HEK293. 40% of 4,900 active. AID 492997, 2010. FluxOR thallium flux. shares compounds with KCNK9 inh-1. inhibition, % at 10 µM;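 active = thallium signal drop beyond 5 SD of the untreated control mean, on both duplicate plates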;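 note: plate controls were buffer only IC0 wells for no effect and SID17386958 at its maximal inhibitory level for full effect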
KCNK3 confirm – retest of human KCNK3 channel inhibitors, confirmation, CHO cells, FluxOR thallium flux, triplicate. 99% of 2,400 active. FluxOR fluorescence; 0% buffer, 100% carvedilol maximal block. shares compounds with KCNK3 block. ratio percent of control, % at 10 µM;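 active = ratio percent of control, averaged over triplicates, above buffer control mean plus 5 SD, cut at about 64% in these data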;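 note: ratio is the fluorescence rise from min to max over baseline after thallium stimulus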
KCNK3 noninduced – thallium flux inhibition in non-induced cells, primary screen, counter-screen for KCNK3 inhibitor project, cell-based, non-induced KCNK3 line, FluxOR thallium, triplicate; shares compounds with KCNK3 block; non-induced KCNK3 parental cells; stronger effect = lower value; thallium flux ratio (lower = more inhibition) at 10 µM; 40% of 2,400 active;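 active = thallium flux ratio, averaged over three wells, more than 5 SD below the buffer control mean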;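 note: host cells are CHO cells without KCNK3 induction; ratio is peak minus trough fluorescence over baseline then normalized to buffer controls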
* = called active by the depositor; i = inactive; nt = no result given. Unless noted, the rule behind the calls is not given here.

SMILES	KCNQ1 inh	Kir21 block	KCNK9 inh-1	KCNQ1 act	KCNK3 block	hERG protect	hERG ctr	KCNK9 inh-2	Kir21 ephys inh	others
COc1ccc(CNCc2cccc3ccccc23)cc1	i	nt	i	i	i	0	i	i	nt
C=CCc1cc(Cl)ccc1OCCOCCNC(C)CC (stereo not given)	i	-7*	i	i	i	-14	i	i	42%*
CC(=O)Nc1c(NC(=O)CC#N)[nH]c2c(c1=O)c(=O)n(C)c(=O)n2C	i	-0.11	i	i	i	-3	nt	nt	nt
O=C(c1ccco1)N(Cc1ccc([N+](=O)[O-])cc1)c1ccc(Cl)cc1	i	1.1	i	i	i	-12	nt	nt	nt
CN(C)CC/C=C1\c2ccccc2Sc2ccc(Cl)cc21	i	-8.1*	i	i	i	-14	58%*	i	28%*	KCNK9 block conf=i;Kir21 sel=59%*;KCNK9 uninduced=i
Cc1ccc2nc(Br)c3c(c2c1)OC(CBr)C3 (stereo not given)	i	0.59	i	i	i	-12	nt	nt	nt
Cc1ccc2c(Cl)c(Cc3ccccc3)c(=S)[nH]c2n1	nt	nt	nt	nt	i	nt	nt	nt	nt
NS(=O)(=O)c1ccc(N2CCOCC2)c(C(=O)NCCCSc2ccccc2)c1	nt	nt	nt	nt	i	nt	nt	nt	nt
CN(C)CCN(Cc1ccccc1)C(=O)[C@H](Cc1ccccc1)N1C(=O)c2ccccc2C1=O	i	-6*	i	i	i	-7	i	i	i
O=C(c1ccc2c(c1)N(Cc1ccccc1)CCS2)N1CCCCC1	i	-5.8*	i	i	-9.9*	-14	i	i	i	KCNK3 confirm=124*;KCNK3 noninduced=0.13*
CCn1c(C(=O)NCCCN2CCc3ccccc3C2)cc2sccc21	i	-2.4	i	i	i	-13	nt	nt	nt
COc1ccc(CNCc2cccc(Oc3ccccc3)c2)cc1	i	-14*	i	i	i	-13	i	i	85%*
CC(CCc1ccc(O)cc1)NC1c2ccccc2-c2ccccc21 (stereo not given)	i	-14*	i	i	i	-6	60%*	i	i
O=C(O)CN1C(=O)/C(=C\c2cccc(OCc3ccc(Cl)cc3)c2)SC1=S	i	-1.1	i	i	i	-11	nt	nt	nt	KCNK9 block conf=i;Kir21 sel=i;KCNK9 uninduced=i
CN1CCC(N(C)C(=O)c2cc(=O)c3ccccc3o2)CC1	i	-0.06	i	i	i	-8	i	i	i
COc1ccc(S(=O)(=O)N2CCc3ccccc32)cc1OC	i	-6.2*	i	i	i	-10	i	i	24%*
Cc1ccc(C(=O)NNC(=S)NC(=O)c2ccccc2)cc1	i	2.6	i	8*	i	23*	i	i	i
Cc1ccc(CNCC(O)(c2ccccc2)c2ccccc2)cc1	i	-9.2*	i	i	i	-10	i	i	i
CNCCCCOc1ccccc1Cc1ccccc1	i	-8.8*	i	i	nt	-9	i	i	30%*
CC(C)C1CC(C(F)(F)F)n2nc(C(=O)O)cc2N1 (stereo not given)	i	-0.82	i	i	i	-1	nt	nt	nt
CC(/C=N\N1CCN(Cc2ccc(C)cc2)CC1)=C\c1ccccc1	i	0.81	i	i	i	-5	nt	nt	nt	KCNK9 block conf=i;Kir21 sel=i;KCNK9 uninduced=i
COc1ccc(CCNCC(O)COc2ccc(OC)cc2C(C)(C)C)cc1 (stereo not given)	i	-6.2*	i	i	i	-10	61%*	i	i
CCCN1CCC(=O)N(CCSc2ccccc2)CC1	i	0.81	i	i	i	2	nt	nt	nt
CC(=O)N/N=c1\sc2ccccc2n1C	i	-0.55	i	i	i	-13	nt	nt	nt
CCCNC(=O)COC(=O)c1cc(-c2ccc(OC)cc2)nc2ccccc12	i	0.1	i	i	i	-5	nt	nt	nt
CCCCC[C@@H]1C=C(C(=O)O)[C@H](c2cccc(C)c2)N1S(=O)(=O)c1ccc(C)cc1	nt	nt	nt	nt	i	nt	nt	nt	nt
COc1ccc(CCC(C)NCc2cccc(Br)c2)cc1 (stereo not given)	i	-11*	i	i	i	-11	i	i	54%*
C=CCNc1nc(NCc2ccccc2)c(C#N)c2c1CN(C)CC2	i	-6.8*	i	i	i	-14	64%*	i	1.6%*
